Reference: ChEMBL document CHEMBL4316593 (Eur J Med Chem, 2019)

Experiments:
U-87 MG [1] = test: Induction of apoptosis in human U87 cells assessed as change in ERN1 gene expression at cytotoxic IC50 measured after 48 hrs […] relative to control; assay type: functional, U-87MG ATCC
Procedure, shortened: (§1)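 U87 cells grown in MEM with 10% FBS at 37°C, 5% CO2. Cells exposed to IC50 of test compound for 48 hrs, alongside untreated and cisplatin controls, each condition in triplicate. RNA isolated and profiled; differential expression called with DESeq2 (q-value < 0.05, fold change > 1.5), fold change versus untreated.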

U-87 MG [2] = test: Induction of apoptosis in human U87 cells assessed as decrease in caspase-3/7 activation at cytotoxic IC50 measured after 5 hrs by caspase-glo 3/7 luminescence assay relative to control; assay type: functional, U-87MG ATCC; set-up: scale not given: the % may be the effect or the level left
Procedure, shortened: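 Cells grown overnight in 96-well format, then given IC50 for 5 hrs at 37°C, 5% CO2, with negative, positive and blank (medium+DMSO+dye) wells. Equilibrated 30 min at room temperature, Caspase-Glo 3/7 reagent added 1:1 in the dark, luminescence read at 1 hr. Fold change = (test−blank)/(control−blank). Triplicate measurements, at least two independent experiments.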

U-87 MG [3] = test: Induction of DNA damage in human U87 cells assessed as change in PLK2 gene expression at cytotoxic IC50 measured after 48 hrs […] relative to control; assay type: functional, U-87MG ATCC
Procedure, shortened: (§2)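 U87 expression profiling. Cells incubated 48hrs at 37°C, 5% CO₂ with the IC₅₀ concentration, alongside a cisplatin and an untreated control, in triplicate. RNA was isolated by one common protocol and profiled. DEGs were called with DESeq2 (q < 0.05, fold change > 1.5) and expressed as fold change versus untreated.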

[4] = Inhibition of RTK/PI3K/AKT/mTOR signaling in human U87 cells assessed as up regulation of neuron navigator 1 gene expression at cytotoxic IC50 measured after 48 hrs relative to control; assay type: cell-based
[5] = Inhibition of RTK/PI3K/AKT/mTOR signaling in human U87 cells assessed as up regulation of INHBE gene expression at cytotoxic IC50 measured after 48 hrs relative to control; assay type: cell-based; details: U-87MG ATCC
Procedure, shortened: (§3)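 Cells were exposed for 48hrs at 37°C in humidified 5% CO₂ to the compound at its previously determined IC₅₀, with Cisplatin at its IC₅₀ and an untreated negative control alongside. Each condition was run in triplicate. RNA was isolated from all samples by the same protocol. Genes were called differentially expressed by DESeq2 at q-value < 0.05 and fold change > 1.5.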

U-87 MG [6] = test: Induction of apoptosis in human U87 cells assessed as change in CAPN1 gene expression at cytotoxic IC50 measured after 48 hrs […] relative to control; assay type: functional, U-87MG ATCC; procedure, shortened: as §1
[7] = Inhibition of RTK/PI3K/AKT/mTOR signaling in human U87 cells assessed as up regulation of AGRN gene expression at cytotoxic IC50 measured after 48 hrs relative to control; assay type: cell-based; details: U-87MG ATCC; procedure, shortened: as §3
U-87 MG [8] = test: Cell cycle arrest in human U87 cells assessed as change in CDK2 gene expression at cytotoxic IC50 measured after 48 hrs […] relative to control; assay type: functional, U-87MG ATCC; procedure, shortened: as §2
[9] = Inhibition of RTK/PI3K/AKT/mTOR signaling in human U87 cells assessed as up regulation of TOMM22 gene expression at cytotoxic IC50 measured after 48 hrs relative to control; assay type: cell-based; details: U-87MG ATCC
[10] = Inhibition of RTK/PI3K/AKT/mTOR signaling in human U87 cells assessed as down regulation of SORT1 gene expression at cytotoxic IC50 measured after 48 hrs relative to control; assay type: cell-based; details: U-87MG ATCC; procedure, shortened: as §3
[11] = Inhibition of RTK/PI3K/AKT/mTOR signaling in human U87 cells assessed as up regulation of EPS8 like 2 gene expression at cytotoxic IC50 measured after 48 hrs relative to control; assay type: cell-based; details: U-87MG ATCC; procedure, shortened: as §3
[12] = Inhibition of RTK/PI3K/AKT/mTOR signaling in human U87 cells assessed as up regulation of ankyrin repeat domain 10 gene expression at cytotoxic IC50 measured after 48 hrs relative to control; assay type: cell-based; details: U-87MG ATCC
[13] = Inhibition of RTK/PI3K/AKT/mTOR signaling in human U87 cells assessed as up regulation of regulator of chromosome condensation 2 gene expression at cytotoxic IC50 measured after 48 hrs relative to control; assay type: cell-based; details: U-87MG ATCC
U-87 MG [14] = test: Induction of apoptosis in human U87 cells assessed as change in ITPR1 gene expression at cytotoxic IC50 measured after 48 hrs […] relative to control; assay type: functional, U-87MG ATCC; procedure, shortened: as §1
[15] = Inhibition of RTK/PI3K/AKT/mTOR signaling in human U87 cells assessed as down regulation of WDR62 gene expression at cytotoxic IC50 measured after 48 hrs relative to control; assay type: cell-based; details: U-87MG ATCC; procedure, shortened: as §3
U-87 MG [16] = test: Induction of apoptosis in human U87 cells assessed as change in TNFRSF10C gene expression at cytotoxic IC50 measured after 48 hrs […] relative to control; assay type: functional, U-87MG ATCC; procedure, shortened: as §1
[17] = Inhibition of RTK/PI3K/AKT/mTOR signaling in human U87 cells assessed as down regulation of ERCC3 gene expression at cytotoxic IC50 measured after 48 hrs relative to control; assay type: cell-based; details: U-87MG ATCC; procedure, shortened: as §1
U-87 MG [18] = test: Induction of DNA damage in human U87 cells assessed as change in PCNA gene expression at cytotoxic IC50 measured after 48 hrs […] relative to control; assay type: functional, U-87MG ATCC; procedure, shortened: as §2
[19] = Inhibition of RTK/PI3K/AKT/mTOR signaling in human U87 cells assessed as down regulation of CDK5RAP2 gene expression at cytotoxic IC50 measured after 48 hrs relative to control; assay type: cell-based; details: U-87MG ATCC; procedure, shortened: as §1
U-87 MG [20] = test: Induction of DNA damage in human U87 cells assessed as change in CDKN1A gene expression at cytotoxic IC50 measured after 48 hrs […] relative to control; assay type: functional, U-87MG ATCC; procedure, shortened: as §2
U-87 MG [21] = test: Cell cycle arrest in human U87 cells assessed as change in ESPL1 gene expression at cytotoxic IC50 measured after 48 hrs […] relative to control; assay type: functional, U-87MG ATCC; procedure, shortened: as §2
[22] = Inhibition of RTK/PI3K/AKT/mTOR signaling in human U87 cells assessed as down regulation of CMTM3 gene expression at cytotoxic IC50 measured after 48 hrs relative to control; assay type: cell-based; details: U-87MG ATCC; procedure, shortened: as §1
[23] = Inhibition of RTK/PI3K/AKT/mTOR signaling in human U87 cells assessed as up regulation of platelet derived growth factor C gene expression at cytotoxic IC50 measured after 48 hrs relative to control; assay type: cell-based
U-87 MG [24] = test: Induction of apoptosis in human U87 cells assessed as change in CTSV gene expression at cytotoxic IC50 measured after 48 hrs […] relative to control; assay type: functional, U-87MG ATCC; procedure, shortened: as §1
[25] = Inhibition of RTK/PI3K/AKT/mTOR signaling in human U87 cells assessed as up regulation of GGA2 gene expression at cytotoxic IC50 measured after 48 hrs relative to control; assay type: cell-based; details: U-87MG ATCC; procedure, shortened: as §3
U-87 MG [26] = test: Induction of apoptosis in human U87 cells assessed as change in CAPN2 gene expression at cytotoxic IC50 measured after 48 hrs […] relative to control; assay type: functional, U-87MG ATCC; procedure, shortened: as §1
[27] = Inhibition of RTK/PI3K/AKT/mTOR signaling in human U87 cells assessed as up regulation of MORC family CW-type zinc finger 2 gene expression at cytotoxic IC50 measured after 48 hrs relative to control; assay type: cell-based; details: U-87MG ATCC; procedure, shortened: as §3
[28] = Inhibition of RTK/PI3K/AKT/mTOR signaling in human U87 cells assessed as up regulation of ETS variant 1 gene expression at cytotoxic IC50 measured after 48 hrs relative to control; assay type: cell-based; details: U-87MG ATCC; procedure, shortened: as §3

Structure (SMILES): CC(=O)C(=NNc1ccccc1C#N)C(C)=O
- log2FC (U-87 MG [1]): -1.369
- Activity (U-87 MG [2]): 60.2%
- fold change (FC) (U-87 MG [3]): 1.28
- log2FC [4]: 0.879
- log2FC [5]: 2.96
- log2FC (U-87 MG [6]): 0.8843
- log2FC [7]: 0.578
- fold change (FC) (U-87 MG [8]): 1.392
- log2FC [9]: 0.475
- log2FC [10]: -0.801
- log2FC [11]: 0.818
- log2FC [12]: 1.12
- log2FC [13]: 1.06
- log2FC (U-87 MG [14]): -3.437
- log2FC [15]: -1.86
- log2FC (U-87 MG [16]): 3.078
- log2FC [17]: -0.491
- fold change (FC) (U-87 MG [18]): 1.668
- log2FC [19]: -0.519
- fold change (FC) (U-87 MG [20]): 1.296
- fold change (FC) (U-87 MG [21]): 2.307
- log2FC [22]: -0.716
- log2FC [23]: 0.883
- log2FC (U-87 MG [24]): 1.986
- log2FC [25]: 0.505
- log2FC (U-87 MG [26]): -1.189
- log2FC [27]: 0.946
- log2FC [28]: 1.09
